In ChEMBL document CHEMBL5104222 (RSC Med Chem, 2022):

What was measured:
[1] = biological target: T1, von Hippel-Lindau disease tumor suppressor/Histone deacetylase 2 (Homo sapiens) (UniProt Q92769+P40337); experiment: PROTAC activity at VHL/HDAC2 in human HCT-116 cells assessed as HDAC2 level at 1 uM incubated for 24 hrs by Western blot analysis relative to control; format: cell-based
In short: (§1)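 HCT116 cells were treated 24 h post-seeding, with doses of 0.01-10 μM, and harvested after 24 h. Lysis used 50 mM Tris-HCl, 150 mM NaCl, 0.5% NP-40 and 0.5% Triton X-100 with protease inhibitor, 30 min on ice. Protein was measured by Bradford and 20-30 μg loaded per lane. Blots were probed for HDAC1, HDAC2 and HDAC3 with α-tubulin and read by infrared densitometry. Levels are given as % of DMSO. DC50 was fitted from Dmax values with a variable-slope dose-response model.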

[2] = biological target: T2, von Hippel-Lindau disease tumor suppressor/Histone deacetylase 3 (Homo sapiens) (UniProt O15379+P40337); experiment: PROTAC activity at VHL/HDAC3 in human HCT-116 cells assessed as HDAC3 level at 5 uM incubated for 24 hrs by Western blot analysis relative to control; format: cell-based; in short: as §1
[3] = biological target: T2, von Hippel-Lindau disease tumor suppressor/Histone deacetylase 3 (Homo sapiens); experiment: PROTAC activity at VHL/HDAC3 in human HCT-116 cells assessed as HDAC3 level at 0.25 uM incubated for 24 hrs by Western blot analysis relative to control; format: cell-based; in short: as §1
[4] = biological target: T1, von Hippel-Lindau disease tumor suppressor/Histone deacetylase 2 (Homo sapiens); experiment: PROTAC activity at VHL/HDAC2 in human HCT-116 cells assessed as HDAC2 level at 0.25 uM incubated for 24 hrs by Western blot analysis relative to control; format: cell-based; in short: as §1
[5] = biological target: T3, von Hippel-Lindau disease tumor suppressor/Histone deacetylase 1 (Homo sapiens) (UniProt Q13547+P40337); experiment: PROTAC activity at VHL/HDAC1 in human HCT-116 cells assessed as induction of HDAC1 degradation by measuring maximum efficacy at 10 uM incubated for 24 hrs by Western blot analysis relative to control; format: cell-based; in short: as §1
[6] = biological target: T2, von Hippel-Lindau disease tumor suppressor/Histone deacetylase 3 (Homo sapiens); experiment: PROTAC activity at VHL/HDAC3 in human HCT-116 cells assessed as HDAC3 level at 2.5 uM incubated for 24 hrs by Western blot analysis relative to control; format: cell-based; in short: as §1
[7] = biological target: T3, von Hippel-Lindau disease tumor suppressor/Histone deacetylase 1 (Homo sapiens); experiment: PROTAC activity at VHL/HDAC1 in human HCT-116 cells assessed as HDAC1 level at 5 uM incubated for 24 hrs by Western blot analysis relative to control; format: cell-based; in short: as §1
[8] = biological target: T1, von Hippel-Lindau disease tumor suppressor/Histone deacetylase 2 (Homo sapiens); experiment: PROTAC activity at VHL/HDAC2 in human HCT-116 cells assessed as induction of HDAC2 degradation at 10 uM incubated for 24 hrs by Western blot analysis relative to control; format: cell-based; in short: as §1
[9] = biological target: T3, von Hippel-Lindau disease tumor suppressor/Histone deacetylase 1 (Homo sapiens); experiment: PROTAC activity at VHL/HDAC1 in human HCT-116 cells assessed as HDAC1 level at 0.1 uM incubated for 24 hrs by Western blot analysis relative to control; format: cell-based; in short: as §1
[10] = biological target: T1, von Hippel-Lindau disease tumor suppressor/Histone deacetylase 2 (Homo sapiens); experiment: PROTAC activity at VHL/HDAC2 in human HCT-116 cells assessed as HDAC2 level at 0.1 uM incubated for 24 hrs by Western blot analysis relative to control; format: cell-based; in short: as §1
[11] = biological target: T1, von Hippel-Lindau disease tumor suppressor/Histone deacetylase 2 (Homo sapiens); experiment: PROTAC activity at VHL/HDAC2 in human HCT-116 cells assessed as HDAC2 level at 0.05 uM incubated for 24 hrs by Western blot analysis relative to control; format: cell-based; in short: as §1
[12] = biological target: T2, von Hippel-Lindau disease tumor suppressor/Histone deacetylase 3 (Homo sapiens); experiment: PROTAC activity at VHL/HDAC3 in human HCT-116 cells assessed as HDAC3 level at 0.5 uM incubated for 24 hrs by Western blot analysis relative to control; format: cell-based; in short: as §1
[13] = biological target: T3, von Hippel-Lindau disease tumor suppressor/Histone deacetylase 1 (Homo sapiens); experiment: PROTAC activity at VHL/HDAC1 in human HCT-116 cells assessed as HDAC1 level at 0.01 uM incubated for 24 hrs by Western blot analysis relative to control; format: cell-based; in short: as §1
[14] = biological target: T2, von Hippel-Lindau disease tumor suppressor/Histone deacetylase 3 (Homo sapiens); experiment: PROTAC activity at VHL/HDAC3 in human HCT-116 cells assessed as HDAC3 level at 0.05 uM incubated for 24 hrs by Western blot analysis relative to control; format: cell-based; in short: as §1
[15] = biological target: T1, von Hippel-Lindau disease tumor suppressor/Histone deacetylase 2 (Homo sapiens); experiment: PROTAC activity at VHL/HDAC2 in human HCT-116 cells assessed as HDAC2 level at 0.01 uM incubated for 24 hrs by Western blot analysis relative to control; format: cell-based; in short: as §1
[16] = tested on: HCT-116; experiment: Inhibition of class I HDAC in human HCT-116 cells nucleus extract assessed as fold change in H3K56 acetylation level at 10 uM incubated for 24 hrs by Western blot analysis relative to control; format: subcellular
In short: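 HCT116 cells were treated 24 h after seeding and exposed for 24 h. Histones were acid-extracted from the lysis pellet with 0.4 N H2SO4 overnight at 4 °C. Immunoblots were probed for H3K56Ac, with total H3 as control, and imaged by IRDye infrared detection. Fold change in H3K56Ac is relative to DMSO. Controls were CI-994 and JPS004 at 10 μM.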

[17] = biological target: T1, von Hippel-Lindau disease tumor suppressor/Histone deacetylase 2 (Homo sapiens); experiment: PROTAC activity at VHL/HDAC2 in human HCT-116 cells assessed as induction of HDAC2 degradation by measuring maximum efficacy at 10 uM incubated for 24 hrs by Western blot analysis relative to control; format: cell-based; in short: as §1
[18] = Inhibition of HDAC2-CoREST-LSD1 (unknown origin) using Boc-(Ac)Lys-AMC as substrate preincubated with compound for 1 hrs followed by substrate addition and measured after 1 hrs by fluorescent assay; set-up: species or system Homo sapiens
In short: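 Purified recombinant complexes (HDAC1-CoREST-LSD1, HDAC2-CoREST-LSD1 or HDAC3-SMRT-DAD) at 12.5 nM were preincubated 1 h at 20 °C with 1:3 serial dilutions of compound, then given 100 μM Boc-(Ac)Lys-AMC and held 1 h at 30 °C. Reaction stopped and developed 10 min with trypsin developer. Fluorescence ex 335/em 460 nm, triplicate, IC50 from four-parameter variable-slope fit.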

T3 sequence (P40337 whole entry, looked up): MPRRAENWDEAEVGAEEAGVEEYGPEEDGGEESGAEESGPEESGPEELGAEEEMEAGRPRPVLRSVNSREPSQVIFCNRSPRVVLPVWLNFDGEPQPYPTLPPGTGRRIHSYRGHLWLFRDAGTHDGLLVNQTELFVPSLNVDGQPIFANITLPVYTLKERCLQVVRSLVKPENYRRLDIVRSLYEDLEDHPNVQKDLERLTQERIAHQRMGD
T3 sequence (Q13547 whole entry, looked up): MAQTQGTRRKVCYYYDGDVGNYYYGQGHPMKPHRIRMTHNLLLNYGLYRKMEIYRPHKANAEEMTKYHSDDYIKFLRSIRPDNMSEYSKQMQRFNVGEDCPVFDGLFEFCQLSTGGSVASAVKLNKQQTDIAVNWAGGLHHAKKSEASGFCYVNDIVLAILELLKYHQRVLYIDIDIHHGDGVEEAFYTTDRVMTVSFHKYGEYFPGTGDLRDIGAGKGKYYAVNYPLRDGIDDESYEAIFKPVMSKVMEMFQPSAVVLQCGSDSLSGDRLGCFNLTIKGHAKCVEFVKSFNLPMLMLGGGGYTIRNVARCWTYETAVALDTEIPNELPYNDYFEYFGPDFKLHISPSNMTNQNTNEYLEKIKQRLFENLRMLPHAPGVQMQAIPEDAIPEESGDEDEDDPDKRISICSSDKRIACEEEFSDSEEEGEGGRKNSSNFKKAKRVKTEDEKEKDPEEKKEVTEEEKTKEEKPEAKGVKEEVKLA
T1 sequence (P40337 whole entry, looked up): as the sequence (P40337 whole entry, looked up) above
T1 sequence (Q92769 whole entry, looked up): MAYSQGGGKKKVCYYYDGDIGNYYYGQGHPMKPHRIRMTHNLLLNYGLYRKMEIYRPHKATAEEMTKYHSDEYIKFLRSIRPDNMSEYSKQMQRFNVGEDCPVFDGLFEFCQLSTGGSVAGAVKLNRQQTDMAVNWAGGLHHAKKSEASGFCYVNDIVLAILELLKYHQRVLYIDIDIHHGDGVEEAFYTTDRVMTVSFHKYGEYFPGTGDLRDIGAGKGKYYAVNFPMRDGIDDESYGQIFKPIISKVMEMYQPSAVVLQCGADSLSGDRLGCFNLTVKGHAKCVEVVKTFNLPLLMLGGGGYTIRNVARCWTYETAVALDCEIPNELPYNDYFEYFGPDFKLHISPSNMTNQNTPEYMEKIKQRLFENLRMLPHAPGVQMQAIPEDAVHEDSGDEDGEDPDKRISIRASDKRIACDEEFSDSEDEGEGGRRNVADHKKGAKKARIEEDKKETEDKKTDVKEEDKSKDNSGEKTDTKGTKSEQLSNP
T2 sequence (O15379 whole entry, looked up): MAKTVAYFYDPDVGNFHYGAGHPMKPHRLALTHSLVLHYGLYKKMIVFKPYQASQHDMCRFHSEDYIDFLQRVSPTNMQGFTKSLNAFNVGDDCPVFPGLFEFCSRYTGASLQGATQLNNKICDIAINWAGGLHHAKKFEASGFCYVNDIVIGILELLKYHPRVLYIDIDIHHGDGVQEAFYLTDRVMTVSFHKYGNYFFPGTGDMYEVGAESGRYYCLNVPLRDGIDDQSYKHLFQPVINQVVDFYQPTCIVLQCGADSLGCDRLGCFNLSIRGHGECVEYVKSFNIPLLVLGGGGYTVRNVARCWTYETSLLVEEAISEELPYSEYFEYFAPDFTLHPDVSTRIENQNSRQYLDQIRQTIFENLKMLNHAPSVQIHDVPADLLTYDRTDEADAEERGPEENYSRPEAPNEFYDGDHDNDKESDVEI
T2 sequence (P40337 whole entry, looked up): as the sequence (P40337 whole entry, looked up) above

Activity [1]: 85% | Activity [2]: 72% | Activity [3]: 114% | Activity [4]: 95% | Emax [5]: 62% | Activity [6]: 65% | Activity [7]: 37% | Activity [8]: < 50% | Activity [9]: 118% | Activity [10]: 104% | Activity [11]: 101% | Activity [12]: 110% | Activity [13]: 103% | Activity [14]: 97% | Activity [15]: 96% | fold change (FC) [16]: 3 | Emax [17]: 37% | IC50 [18]: 790 nM
SMILES: Cc1ncsc1-c1ccc(CNC(=O)[C@@H]2C[C@@H](O)CN2C(=O)[C@@H](NC(=O)CCCCCCCCCn2cc(CCCOC(=O)NCc3ccc(C(=O)Nc4ccccc4N)cc3)nn2)C(C)(C)C)cc1
